Data taken from ChEMBL document CHEMBL3112482, “Nonclassical antifolates, part 5. Benzodiazepine analogs as a new class of DHFR inhibitors: synthesis, antitumor testing and molecular modeling study” (Eur J Med Chem, 2014).

How the values were obtained:
Type in all cases: functional
[1] = tested on: LOX IMVI; experiment: Growth inhibition of human LOXIMVI cells at 10 uM after 48 hrs; conditions: read-out: GI
Summary of the method: (§1)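 Single-dose primary screen in the NCI 60 human tumour cell line panel, run at the NCI facility. The panel covers nine subpanels: leukaemia, non-small cell lung, colon, CNS, melanoma, ovarian, renal, prostate and breast. Read-out was percent growth of treated cells, shown as a mean graph and reported as percent growth inhibition.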

[2] = tested on: M14; experiment: Growth inhibition of human M14 cells at 10 uM after 48 hrs; conditions: M14, 48 h, read-out: GI; summary of the method: as §1
[3] = tested on: OVCAR-8; experiment: Growth inhibition of human OVCAR8 cells at 10 uM after 48 hrs; conditions: OVCAR-8, 48 h, read-out: GI; summary of the method: as §1
[4] = tested on: SF-295; experiment: Growth inhibition of human SF295 cells at 10 uM after 48 hrs; conditions: SF-295, 48 h, read-out: GI
Summary of the method: (§2)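 NCI 60-cell-line disease-oriented human tumor panel, single-dose primary screen at 10 µM. Data given as mean-graph percent growth of treated cells, reported as percent growth inhibition (GI %).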

[5] = tested on: HT-29; experiment: Growth inhibition of human HT-29 cells at 10 uM after 48 hrs; conditions: HT-29, 48 h, read-out: GI; summary of the method: as §1
[6] = tested on: HCT-15; experiment: Growth inhibition of human HCT15 cells at 10 uM after 48 hrs; conditions: HCT-15, 48 h, read-out: GI; summary of the method: as §1
[7] = tested on: UACC-62; experiment: Growth inhibition of human UACC62 cells at 10 uM after 48 hrs; conditions: UACC-62, 48 h, read-out: GI; summary of the method: as §2
[8] = tested on: BT-549; experiment: Growth inhibition of human BT549 cells at 10 uM after 48 hrs; conditions: BT-549, 48 h, read-out: GI; summary of the method: as §1
[9] = tested on: HOP-62; experiment: Growth inhibition of human HOP62 cells at 10 uM after 48 hrs; conditions: HOP-62, 48 h, read-out: GI; summary of the method: as §1
[10] = tested on: U-251; experiment: Growth inhibition of human U251 cells at 10 uM after 48 hrs; conditions: U-251, 48 h, read-out: GI; summary of the method: as §2
[11] = tested on: NCI-H226; experiment: Growth inhibition of human NCI-H226 cells at 10 uM after 48 hrs; conditions: NCI-H226, 48 h, read-out: GI; summary of the method: as §1
[12] = tested on: NCI-H522; experiment: Growth inhibition of human NCI-H522 cells at 10 uM after 48 hrs; conditions: NCI-H522, 48 h, read-out: GI; summary of the method: as §1
[13] = tested on: A549; experiment: Growth inhibition of human A549 cells at 10 uM after 48 hrs; conditions: A549, 48 h, read-out: GI; summary of the method: as §1
[14] = tested on: SK-MEL-2; experiment: Growth inhibition of human SK-MEL-2 cells at 10 uM after 48 hrs; conditions: SK-MEL-2, 48 h, read-out: GI; summary of the method: as §2
[15] = tested on: OVCAR-3; experiment: Growth inhibition of human OVCAR3 cells at 10 uM after 48 hrs; conditions: OVCAR-3, 48 h, read-out: GI; summary of the method: as §1
[16] = tested on: Malme-3M; experiment: Growth inhibition of human MALME-3M cells at 10 uM after 48 hrs; conditions: read-out: GI; summary of the method: as §1
[17] = tested on: MOLT-4; experiment: Growth inhibition of human MOLT4 cells at 10 uM after 48 hrs; conditions: MOLT-4, 48 h, read-out: GI; summary of the method: as §1
[18] = tested on: MDA-MB-435; experiment: Growth inhibition of human MDA-MB-435 cells at 10 uM after 48 hrs; conditions: MDA-MB-435, 48 h, read-out: GI; summary of the method: as §1
[19] = tested on: SN12C; experiment: Growth inhibition of human SN12C cells at 10 uM after 48 hrs; conditions: read-out: GI; summary of the method: as §2
[20] = tested on: RPMI-8226; experiment: Growth inhibition of human RPMI8226 cells at 10 uM after 48 hrs; conditions: RPMI-8226, 48 h, read-out: GI; summary of the method: as §1
[21] = tested on: COLO 205; experiment: Growth inhibition of human COLO205 cells at 10 uM after 48 hrs; conditions: COLO 205, 48 h, read-out: GI; summary of the method: as §1

SMILES | inhibition of growth at 10 µM [1] | inhibition of growth at 10 µM [2] | inhibition of growth at 10 µM [3] | inhibition of growth at 10 µM [4] | inhibition of growth at 10 µM [5] | inhibition of growth at 10 µM [6] | inhibition of growth at 10 µM [7] | inhibition of growth at 10 µM [8] | inhibition of growth at 10 µM [9] | inhibition of growth at 10 µM [10] | inhibition of growth at 10 µM [11] | inhibition of growth at 10 µM [12] | inhibition of growth at 10 µM [13] | inhibition of growth at 10 µM [14] | inhibition of growth at 10 µM [15] | inhibition of growth at 10 µM [16] | inhibition of growth at 10 µM [17] | inhibition of growth at 10 µM [18] | inhibition of growth at 10 µM [19] | inhibition of growth at 10 µM [20] | further results
COc1ccc(/C=C2\CCCc3c2nc(N)nc3-c2ccc(OC)cc2)cc1 | < 30% | < 30% | < 30% | < 30% | < 30% | < 30% | 32.1% | < 30% | < 30% | < 30% | < 30% | < 30% | < 30% | < 30% | < 30% | < 30% | < 30% | < 30% | < 30% | 42.3% | inhibition of growth at 10 µM [21]: < 30%
Cc1nc2c(c(-c3ccc(Br)cc3)n1)CCC/C2=C\c1ccc(Br)cc1 | < 30% | < 30% | < 30% | < 30% | < 30% | < 30% | < 30% | < 30% | < 30% | < 30% | < 30% | < 30% | < 30% | < 30% | < 30% | < 30% | < 30% | < 30% | < 30% | 73.7% | inhibition of growth at 10 µM [21]: < 30%
